Measurements as given in ChEMBL document CHEMBL2401723, “Optimization of the electrophile of chloronitrobenzamide leads active against Trypanosoma brucei” (Bioorg Med Chem Lett, 2013).
Values after ≈ are worked out from the molar mass of the structure shown.

Assays:
[1] = Permeability of the compound by PAMPA; assay type: ADME; conditions: for Papp: read-out: permeability
Procedure, shortened: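 Passive permeability by parallel artificial membrane assay (pION implementation), measured against PBS pH 7.4 sink buffer.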

HepG2 = test: Cytotoxicity against human HepG2 cells assessed as growth inhibition after 72 hrs by Cell-Titer Glo assay; assay type: cell-based; conditions: HepG2, 72 h
Procedure, shortened: (§1)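 Human cell lines (Raji Burkitt's lymphoma, BJ immortalized foreskin fibroblast, HEK293 embryonic kidney, HepG2) exposed 72 h to a 10-point threefold dilution series by pin transfer, lowest final 0.5 nM, final DMSO 0.2%; proliferation run in triplicate, EC50 derived.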

Raji = test: Cytotoxicity against human Raji cells assessed as growth inhibition after 72 hrs by Cell-Titer Glo assay; assay type: cell-based; procedure, shortened: as §1
BJ = test: Cytotoxicity against human BJ cells assessed as growth inhibition after 72 hrs by Cell-Titer Glo assay; assay type: cell-based; procedure, shortened: as §1
[2] = Kinetic solubility in PBS buffer at pH 7.4 after 18 hrs by UV-spectroscopic analysis; assay type: physicochemical; conditions: for solubility kinetic at 18 h: PBS buffer, pH 7.4, read-out: Kinetic_solubility
[3] = tested on: Trypanosoma brucei brucei; test: Antitrypanosomal activity against Trypanosoma brucei brucei assessed as parasite growth inhibition after 48 hrs by Cell-Titer Glo assay; assay type: functional, organism-based
HEK293 = test: Cytotoxicity against HEK293 cells assessed as growth inhibition after 72 hrs by Cell-Titer Glo assay; assay type: cell-based; conditions: Homo sapiens, HEK293, 72 h; procedure, shortened: as §1
[4] = Half life in mouse liver microsomes; assay type: ADME, Microsome
[5] = Half life in human liver microsomes; assay type: ADME, Microsome
[6] = tested on: Trypanosoma brucei gambiense; test: Antitrypanosomal activity against Trypanosoma brucei gambiense STIB930 assessed as parasite growth inhibition after 48 hrs by Cell-Titer Glo assay; assay type: functional, organism-based; conditions: STIB930, 48 h
Procedure, shortened: (§2)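 Parasites exposed to a 10-point threefold dilution series added by pin transfer, lowest final concentration 0.5 nM, final DMSO 0.2%; EC50 from the series, mean of two experiments.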

[7] = tested on: Trypanosoma brucei rhodesiense; test: Antitrypanosomal activity against wild type Trypanosoma brucei rhodesiense STIB900 assessed as parasite growth inhibition after 48 hrs by Cell-Titer Glo assay; assay type: functional, organism-based; conditions: STIB900, 48 h; procedure, shortened: as §2
[8] = tested on: Trypanosoma brucei brucei; test: Antitrypanosomal activity against Trypanosoma brucei brucei assessed as parasite growth inhibition; assay type: functional, organism-based

Structure (SMILES)	Papp [1]	EC50 (HepG2)	EC50 (Raji)	EC50 (BJ)	solubility kinetic at 18 h [2]	EC50 [3]	EC50 (HEK293)	half-life [4]	half-life [5]	EC50 [6]	EC50 [7]	permeability [1]	Kinetic_solubility ([2]; buffer, pH 7.4, 18 h, BLD = below limit of detection)	EC50 [8]
O=C(Nc1cccc(-c2nc3ccccc3s2)c1)c1cccnc1Cl	677 ×10⁻⁶ cm/s	> 25 µM	> 25 µM	> 25 µM	0.52 µM (≈ 0.19 µg/mL)	25 µM	> 25 µM	–	–	–	–	–	–	–
C=CC(=O)Nc1cccc(-c2nc3ccccc3s2)c1	797 ×10⁻⁶ cm/s	> 25 µM	> 25 µM	> 25 µM	0.18 µM (≈ 0.0505 µg/mL)	> 33 µM	> 25 µM	–	–	–	–	–	–	–
Cc1ccc(-c2nc3ccccc3s2)cc1NC(=O)c1cnccc1Cl	791 ×10⁻⁶ cm/s	> 25 µM	> 25 µM	> 25 µM	0.14 µM (≈ 0.0532 µg/mL)	0.058 µM	> 25 µM	0.58 h	3.7 h	0.058 µM	0.055 µM	–	–	–
O=C(Nc1ccc(F)c(-c2nc3ccccc3o2)c1)c1cnccc1Cl	305 ×10⁻⁶ cm/s	> 25 µM	> 25 µM	> 25 µM	0.67 µM (≈ 0.246 µg/mL)	0.12 µM	> 25 µM	–	–	0.12 µM	0.05 µM	–	–	–
O=C(Nc1cc(-c2nc3ccccc3o2)ccc1F)c1cnccc1Cl	258 ×10⁻⁶ cm/s	> 25 µM	> 25 µM	> 25 µM	0.13 µM (≈ 0.0478 µg/mL)	0.44 µM	> 25 µM	–	–	–	–	–	–	–
CC(Cl)C(=O)Nc1cccc(-c2nc3ccccc3s2)c1 (stereo not drawn)	769 ×10⁻⁶ cm/s	> 25 µM	> 25 µM	> 25 µM	0.83 µM (≈ 0.263 µg/mL)	1.2 µM	> 25 µM	–	–	–	–	–	–	–
Cc1ccc(-c2nc3ccccc3o2)cc1NC(=O)c1cnccc1Cl	646 ×10⁻⁶ cm/s	> 25 µM	> 25 µM	> 25 µM	0.51 µM (≈ 0.186 µg/mL)	0.18 µM	> 25 µM	–	–	0.17 µM	0.12 µM	–	–	–
O=C(Nc1cccc(-c2nc3ccccc3s2)c1)c1cnc(Cl)s1	133 ×10⁻⁶ cm/s	> 25 µM	> 25 µM	> 25 µM	0.94 µM (≈ 0.35 µg/mL)	18 µM	> 25 µM	–	–	–	–	–	–	–
O=C(Nc1cccc(-c2nc3ccccc3s2)c1)c1ccnc(Cl)c1	478 ×10⁻⁶ cm/s	> 25 µM	> 25 µM	> 25 µM	0.74 µM (≈ 0.271 µg/mL)	20 µM	> 25 µM	–	–	–	–	–	–	–
COc1ccc(-c2nc3ccccc3s2)cc1NC(=O)c1cnccc1Cl	121 ×10⁻⁶ cm/s	> 25 µM	13 µM	> 25 µM	0.34 µM (≈ 0.135 µg/mL)	0.12 µM	> 25 µM	–	–	–	–	–	–	–
O=C(Nc1cccc(-c2nc3ccccc3s2)c1)c1cnccc1Cl	732 ×10⁻⁶ cm/s	> 25 µM	12 µM	> 25 µM	0.32 µM (≈ 0.117 µg/mL)	0.3 µM	> 25 µM	–	–	0.061 µM	0.062 µM	–	–	–
O=C(O)/C=C/C(=O)Nc1cccc(-c2nc3ccccc3s2)c1	4 ×10⁻⁶ cm/s	> 25 µM	> 25 µM	> 25 µM	56 µM (≈ 18.2 µg/mL)	> 33 µM	> 25 µM	–	–	–	–	–	–	–
O=C(Nc1cccc(-c2nc3ccccc3s2)c1)c1ccc(Cl)nc1Cl	104 ×10⁻⁶ cm/s	> 25 µM	> 25 µM	> 25 µM	0.35 µM (≈ 0.14 µg/mL)	11 µM	> 25 µM	–	–	–	–	–	–	–
C/C=C/C(=O)Nc1cccc(-c2nc3ccccc3s2)c1	–	> 25 µM	> 25 µM	> 25 µM	0.11 µM (≈ 0.0324 µg/mL)	> 33 µM	> 25 µM	–	–	–	–	1640 ×10⁻⁶ cm/s	–	–
COc1ccc(-c2nc3ccccc3o2)cc1NC(=O)c1cnccc1Cl	391 ×10⁻⁶ cm/s	> 25 µM	> 25 µM	> 25 µM	1.68 µM (≈ 0.638 µg/mL)	0.2 µM	> 25 µM	–	–	–	–	–	–	–
CC(C)(CCl)C(=O)Nc1cccc(-c2nc3ccccc3s2)c1	891 ×10⁻⁶ cm/s	> 25 µM	> 25 µM	> 25 µM	–	> 33 µM	> 25 µM	–	–	–	–	–	BLD	–
CN(C)CCC(=O)Nc1cccc(-c2nc3ccccc3s2)c1	–	21 µM	> 25 µM	> 25 µM	56 µM (≈ 18.2 µg/mL)	> 33 µM	> 25 µM	–	–	–	–	2080 ×10⁻⁶ cm/s	–	–
O=C(Nc1cc(-c2nc3ccccc3s2)ccc1F)c1cnccc1Cl	306 ×10⁻⁶ cm/s	> 25 µM	> 25 µM	> 25 µM	0.18 µM (≈ 0.0691 µg/mL)	0.18 µM	> 25 µM	–	–	–	–	–	–	–
O=C(CCl)Nc1cccc(-c2nc3ccccc3s2)c1	660 ×10⁻⁶ cm/s	16 µM	1.7 µM	8.5 µM	1 µM (≈ 0.303 µg/mL)	0.12 µM	10 µM	–	–	–	–	–	–	–
O=C(Nc1cccc(-c2nc3ccccc3s2)c1)c1ccncc1Cl	563 ×10⁻⁶ cm/s	> 25 µM	> 25 µM	> 25 µM	0.32 µM (≈ 0.117 µg/mL)	24 µM	> 25 µM	–	–	–	–	–	–	–
O=C(Nc1cccc(-c2nc3ccccc3s2)c1)c1cc([N+](=O)[O-])cnc1Cl	42 ×10⁻⁶ cm/s	> 25 µM	8.4 µM	> 25 µM	0.45 µM (≈ 0.185 µg/mL)	13 µM	> 25 µM	–	–	–	–	–	–	–
O=C(Nc1ccc(F)c(-c2nc3ccccc3s2)c1)c1cnccc1Cl	21 ×10⁻⁶ cm/s	> 25 µM	> 25 µM	> 25 µM	0.08 µM (≈ 0.0307 µg/mL)	0.12 µM	> 25 µM	> 4 h	> 4 h	0.038 µM	0.018 µM	–	–	–
Cc1ccc(-c2nc3ccccc3s2)cc1NC(=O)c1cc([N+](=O)[O-])c(N2CCNCC2)cc1Cl	–	–	–	–	–	–	–	–	–	–	–	–	–	0.027 µM
O=C(Nc1ccc(Cl)cc1)c1cc([N+](=O)[O-])ccc1Cl	536 ×10⁻⁶ cm/s	> 25 µM	> 25 µM	> 25 µM	3 µM (≈ 0.933 µg/mL)	0.92 µM	> 25 µM	–	–	–	–	–	–	–
C=C(C)C(=O)Nc1cccc(-c2nc3ccccc3s2)c1	987 ×10⁻⁶ cm/s	> 25 µM	> 25 µM	> 25 µM	0.42 µM (≈ 0.124 µg/mL)	> 33 µM	> 25 µM	–	–	–	–	–	–	–
